Entries after “also recorded” stand apart in the source; their conditions may differ.
What was measured:
Type in all cases: in vivo, human
[1] = test system: participants with mild‐to‐moderate AD
Procedure, shortened: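 Adults and children with mild-to-moderate AD (IGA 2–3, 2–20% BSA, EASI 3–21) were randomized equally to eight arms for 6 weeks. QD arms were vehicle, 0·1% (1 mg g–1), 0·3%, 1·0% or 3·0% cream; BID arms were vehicle, 0·3% or 1%. Application was to all affected areas except hair-bearing scalp. Read-outs were POEM at weeks 1, 2 and 6 and weekly PP-NRS averages, analysed by ANCOVA or MMRM.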

[2] = test system: participants with mild‐to‐moderate AD; assay: Phase IIb study: safety and tolerability
Procedure, shortened: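 Safety data came from randomized participants treated for 6 weeks with vehicle or cream (QD 0·1–3·0%, or BID 0·3%/1%). Measures were treatment-emergent adverse events coded by System Organ Class, discontinuations due to TEAEs, vital signs, laboratory tests (haematology, creatine kinase, liver function) and ECGs. All were summarized descriptively.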

[3] = Phase IIb study: plasma concentrations of brepocitinib; conditions: topical cream, all dose groups; lower limit of quantification 0·200 ng mL^–1
Procedure, shortened: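 Blood was drawn pre-dose at baseline and at weeks 1, 2, 3, 4 and 6, each at the same interval after application, during 6 weeks of topical cream given QD (0·1–3·0%) or BID (0·3%, 1%). Plasma brepocitinib was quantified against an LLOQ of 0·200 ng mL–1 and summarized as median concentration per dose group.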

For Cn1cc(Nc2nccc(N3C[C@H]4CC[C@@H](C3)N4C(=O)[C@@H]3CC3(F)F)n2)cn1 [brepocitinib], the “Percentage change from baseline in EASI score compared with respective vehicle” value ([1]; 1% QD, 3% QD and 1% BID groups, week 1 and all subsequent time points) was “significantly greater percentage changes from baseline in EASI score”, the “Onset of clinically relevant reductions in pruritus” value ([1]; 24 h after the first administration) was “as early as day 2” and the “Change from baseline in POEM at week 6 vs. vehicle” value ([1]; all brepocitinib groups) was “significantly different from vehicle”. For the same molecule, the “Discontinued from study due to TEAE, participants” value (from here on “Discontinued from study due”) ([2]; 0·1% QD (N = 37)) was 2 (5·4) n (%), the “Nasopharyngitis (TEAE), participants” value ([2]; 0·1% QD (N = 37)) was 2 (5·4) n (%) and the “Severe TEAEs, participants” value ([2]; 0·1% QD (N = 37)) was 0 n (%). For the same molecule, the “TEAEs, all causalities, participants” value ([2]; 0·1% QD (N = 37)) was 17 (45·9) n (%), the “Treatment‐emergent SAEs, participants” value ([2]; 0·1% QD (N = 37)) was 0 n (%) and the “Worsening of AD (TEAE), participants” value ([2]; 0·1% QD (N = 37)) was 3 (8·1) n (%). For the same molecule, the “Cases of creatine kinase elevation (≥ 2–3× the upper limit of normal)” value ([2]; 0·1% QD and 0·3% QD groups, not deemed treatment‐related) was “one participant each”, the “Discontinued from study due” value ([2]; 0·3% BID (N = 36)) was 1 (2·8) n (%) and the “Nasopharyngitis (TEAE), participants” value ([2]; 0·3% BID (N = 36)) was 2 (5·6) n (%). The “Severe TEAEs, participants” value ([2]; 0·3% BID (N = 36)) was 1 (2·8) n (%), the “TEAEs, all causalities, participants” value ([2]; 0·3% BID (N = 36)) was 9 (25·0) n (%) and the “Treatment‐emergent SAEs, participants” value ([2]; 0·3% BID (N = 36)) was 0 n (%). For the same molecule, the “Worsening of AD (TEAE), participants” value ([2]; 0·3% BID (N = 36)) was 0 n (%), the “Discontinued from study due” value ([2]; 0·3% QD (N = 36)) was 1 (2·8) n (%) and the “Nasopharyngitis (TEAE), participants” value ([2]; 0·3% QD (N = 36)) was 2 (5·6) n (%). The “Severe TEAEs, participants” value ([2]; 0·3% QD (N = 36)) was 0 n (%), the “TEAEs, all causalities, participants” value ([2]; 0·3% QD (N = 36)) was 11 (30·6) n (%) and the “Treatment‐emergent SAEs, participants” value ([2]; 0·3% QD (N = 36)) was 0 n (%). For the same molecule, the “Worsening of AD (TEAE), participants” value ([2]; 0·3% QD (N = 36)) was 1 (2·8) n (%), the “Discontinued from study due” value ([2]; 1.0% QD (N = 37)) was 2 (5·4) n (%) and the “Nasopharyngitis (TEAE), participants” value ([2]; 1.0% QD (N = 37)) was 3 (8·1) n (%). The “Severe TEAEs, participants” value ([2]; 1.0% QD (N = 37)) was 0 n (%), the “TEAEs, all causalities, participants” value ([2]; 1.0% QD (N = 37)) was 12 (32·4) n (%) and the “Treatment‐emergent SAEs, participants” value ([2]; 1.0% QD (N = 37)) was 0 n (%). The “Worsening of AD (TEAE), participants” value ([2]; 1.0% QD (N = 37)) was 0 n (%), the “Discontinued from study due” value ([2]; 1·0% BID (N = 37)) was 0 n (%) and the “Nasopharyngitis (TEAE), participants” value ([2]; 1·0% BID (N = 37)) was 2 (5·4) n (%). The “Severe TEAEs, participants” value ([2]; 1·0% BID (N = 37)) was 0 n (%), the “TEAEs, all causalities, participants” value ([2]; 1·0% BID (N = 37)) was 14 (37·8) n (%) and the “Treatment‐emergent SAEs, participants” value ([2]; 1·0% BID (N = 37)) was 0 n (%). The “Worsening of AD (TEAE), participants” value ([2]; 1·0% BID (N = 37)) was 2 (5·4) n (%), the “Discontinued from study due” value ([2]; 3·0% QD (N = 36)) was 2 (5·6) n (%) and the “Nasopharyngitis (TEAE), participants” value ([2]; 3·0% QD (N = 36)) was 4 (11·1) n (%). The “Severe TEAEs, participants” value ([2]; 3·0% QD (N = 36)) was 0 n (%), the “TEAEs, all causalities, participants” value ([2]; 3·0% QD (N = 36)) was 10 (27·8) n (%) and the “Treatment‐emergent SAEs, participants” value ([2]; 3·0% QD (N = 36)) was 0 n (%). The “Worsening of AD (TEAE), participants” value ([2]; 3·0% QD (N = 36)) was 1 (2·8) n (%), the “Discontinuations due to TEAEs in SOC skin and subcutaneous tissue disorders” value ([2]; all brepocitinib groups together) was 4 n and the “Trends in haemoglobin, platelet, lymphocyte or neutrophil counts or creatine kinase levels” value ([2]; all groups) was “no clinically significant trends”. The “Serious AEs or deaths” value ([2]; all groups, 6 weeks treatment) was “no serious AEs or deaths; also recorded: no serious TEAEs or deaths” and the Plasma brepocitinib concentrations [3] was “low and highly variable”.

Source: publication PMC10092158 (The British Journal of Dermatology, 2022)
